Series [1] deals with NCI-H1975. Kind of series: Cytotoxicity against human NCI-H1975 cells harboring EGFR L858R/T790M double mutant assessed as inhibition of cell proliferation after 72 hrs by CellTiter-Glo assay. In kind it is functional, cell-based. The note with it: NCI-H1975, 72 h.
Another series has as its system A-431. Kind of series: Cytotoxicity against human A431 cells expressing wild-type EGFR assessed as inhibition of cell proliferation after 72 hrs by CellTiter-Glo assay. In kind it is cell-based. As to conditions: A-431, 72 h.
Series [2] is described as follows: Cytotoxicity against human HCC827 cells harboring EGFR 746 to 750 deletion mutant assessed as inhibition of cell proliferation after 72 hrs by CellTiter-Glo assay. In kind it is functional, cell-based. The note with it: HCC827, 72 h.
A further series relates to Mus musculus. Kind of series: In vivo inhibition of EGFR L858R/T790M double mutant phosphorylation in human NCI-H1975 cells xenografted in athymic nude mouse at 30 mg/kg, po measured at 4 hrs by mesoscale multiplex assay relative to control. It is filed as functional. A digest of the protocol:
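Female athymic nude mice carried matrigel plugs holding 5 x 10⁶ H1975 cells, n = 3 per group. Control or compound given at 30 mg/kg po. Plugs and plasma taken 4 h after dosing. p-EGFR in plug measured by quantitative MSD assay, given as % p-EGFR/PRAS40 vs control.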

Series [3] can be described thus: Selectivity ratio of IC50 for human A431 cells expressing wild-type EGFR to IC50 for human NCI-H1975 cells harboring EGFR L858R/T790M double mutant. It is filed as ADME, cell-based.
Series [4] in a line: (§1) AUC (0 to infinity) in Sprague-Dawley rat at 10 mg/kg, po. It is filed as ADME, organism-based. Set-up: dose 10 mg/kg, route oral, time infinity. As to conditions: Sprague-Dawley, in vivo. In outline: (§2)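 Male Sprague Dawley rats, 3 animals per route; mean values. IV dose 1 mg/kg as a DMSO solution. Oral dose 10 mg/kg, in one of three vehicles by compound: 1% Pluronic F68/2% HPMC/15% HPBCD/82% water–methanesulfonic acid pH 4.5; 20% HPBCD/80% water–methanesulfonic acid pH 4.0; or 1% Pluronic F68/2% HPMC/97% water–methanesulfonic acid pH 4.0.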

Series [5] in a line: Selectivity ratio of IC50 for wild type EGFR phosphorylation in human A431 cells to IC50 for EGFR 746 to 750 deletion mutant phosphorylation in human HCC827 cells. It is filed as ADME, cell-based.
A short description of series [6]: Selectivity ratio of IC50 for human A431 cells expressing wild-type EGFR to IC50 for human HCC827 cells harboring EGFR 746 to 750 deletion mutant. In kind it is ADME, cell-based.
Series [7] in a line: Half life in Sprague-Dawley rat at 1 mg/kg, iv. In kind it is ADME, organism-based. The note with it: in vivo. A digest of the protocol: as §2
A short description of series [8]: Volume of distribution at steady state in Sprague-Dawley rat at 1 mg/kg, iv. It is filed as ADME, organism-based. As to conditions: in vivo, read-out: Vdss. A digest of the protocol: as §2
Series [9] concerns the target Epidermal growth factor receptor (Homo sapiens, UniProt P00533, 746-750DEL). Kind of series: Inhibition of EGFR 746 to 750 deletion mutant phosphorylation in human HCC827 cells after 60 mins by mesoscale multiplex assay. In kind it is cell-based.
Series [10] is described as follows: (§3) Oral bioavailability in Sprague-Dawley rat at 10 mg/kg. It is filed as ADME, organism-based. The note with it: Sprague-Dawley, in vivo. A digest of the protocol: as §2
The species named for series [11] is Rattus norvegicus. Description: Hepatobiliary toxicity in Sprague-Dawley rat measured for 4 days. In kind it is organism-based. As to conditions: in vivo, 96 h.
For series [12], the target named is Epidermal growth factor receptor (Homo sapiens, UniProt P00533, L858R/T790M). Description: Inhibition of EGFR L858R/T790M double mutant phosphorylation in human NCI-H1975 cells after 60 mins by mesoscale multiplex assay. In kind it is cell-based.
Series [13] can be described thus: (§4) Clearance in Sprague-Dawley rat at 1 mg/kg, iv. It is filed as ADME, organism-based. The note with it: Sprague-Dawley, in vivo. In outline: as §2
For series [14], the target named is Epidermal growth factor receptor (Homo sapiens, UniProt P00533). Kind of series: Inhibition of wild type EGFR phosphorylation in human A431 cells after 60 mins by mesoscale multiplex assay. It is filed as cell-based, A-431.
Series [15] can be described thus: Selectivity ratio of IC50 for wild type EGFR phosphorylation in human A431 cells to IC50 for EGFR L858R/T790M double mutant phosphorylation in human NCI-H1975 cells. It is filed as ADME, cell-based.
Series [16] has as its system NCI-H1975. Description: Antitumor activity against human NCI-H1975 cells xenografted in athymic nude mouse assessed as tumor growth inhibition at 30 mg/kg, po qd administered for 2 weeks started on day 6 post tumor implantation measured on day 19 relative to control. It is filed as functional.
Series [17] has as its system Rattus norvegicus. Described as §1. In kind it is ADME, organism-based. Set-up: dose 10 mg/kg, route oral, time infinity. As to conditions: in vivo. In outline: as §2
The test system of series [18] is Rattus norvegicus. The series is described as §3. In kind it is ADME, organism-based. As to conditions: in vivo. A digest of the protocol: as §2
In series [19] the test system is Rattus norvegicus. The description is as §4. It is filed as ADME, organism-based. The note with it: in vivo. A digest of the protocol: as §2

Activity calls are given as the source filed them. The rule behind the calls is not given here.

Sequence of Epidermal growth factor receptor (Homo sapiens, UniProt P00533, L858R/T790M) (P00533 25-1210 T790M/L858R limits assumed): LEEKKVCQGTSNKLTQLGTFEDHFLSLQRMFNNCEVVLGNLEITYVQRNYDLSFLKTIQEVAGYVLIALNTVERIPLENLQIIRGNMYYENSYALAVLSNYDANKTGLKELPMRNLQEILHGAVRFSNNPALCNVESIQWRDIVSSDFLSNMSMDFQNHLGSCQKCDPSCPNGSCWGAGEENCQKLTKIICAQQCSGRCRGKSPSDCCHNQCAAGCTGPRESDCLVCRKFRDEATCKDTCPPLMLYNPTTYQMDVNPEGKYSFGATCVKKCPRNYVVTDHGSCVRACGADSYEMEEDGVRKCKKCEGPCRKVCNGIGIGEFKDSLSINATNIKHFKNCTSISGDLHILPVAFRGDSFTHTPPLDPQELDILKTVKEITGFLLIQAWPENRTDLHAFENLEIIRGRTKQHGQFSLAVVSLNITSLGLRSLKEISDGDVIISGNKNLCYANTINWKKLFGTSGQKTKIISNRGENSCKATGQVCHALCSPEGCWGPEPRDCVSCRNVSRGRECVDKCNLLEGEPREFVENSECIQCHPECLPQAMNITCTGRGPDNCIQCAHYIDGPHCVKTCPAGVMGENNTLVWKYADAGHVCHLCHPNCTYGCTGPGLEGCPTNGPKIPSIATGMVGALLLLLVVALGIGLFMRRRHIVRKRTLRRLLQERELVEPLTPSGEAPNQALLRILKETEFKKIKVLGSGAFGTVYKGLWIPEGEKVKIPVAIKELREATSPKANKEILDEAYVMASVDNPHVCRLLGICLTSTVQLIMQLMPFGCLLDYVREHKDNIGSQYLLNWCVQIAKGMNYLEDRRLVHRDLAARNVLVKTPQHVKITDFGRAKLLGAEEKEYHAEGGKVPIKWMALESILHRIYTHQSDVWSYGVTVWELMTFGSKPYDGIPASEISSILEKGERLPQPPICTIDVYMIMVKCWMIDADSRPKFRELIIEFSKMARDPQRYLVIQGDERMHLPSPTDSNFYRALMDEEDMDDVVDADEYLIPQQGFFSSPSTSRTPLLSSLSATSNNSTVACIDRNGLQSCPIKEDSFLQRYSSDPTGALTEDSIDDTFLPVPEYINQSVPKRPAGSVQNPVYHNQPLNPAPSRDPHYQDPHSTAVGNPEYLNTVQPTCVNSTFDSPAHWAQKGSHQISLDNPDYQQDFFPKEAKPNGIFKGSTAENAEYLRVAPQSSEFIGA
Sequence of Epidermal growth factor receptor (Homo sapiens, UniProt P00533, 746-750DEL) (P00533 whole entry, looked up, stated change not applied): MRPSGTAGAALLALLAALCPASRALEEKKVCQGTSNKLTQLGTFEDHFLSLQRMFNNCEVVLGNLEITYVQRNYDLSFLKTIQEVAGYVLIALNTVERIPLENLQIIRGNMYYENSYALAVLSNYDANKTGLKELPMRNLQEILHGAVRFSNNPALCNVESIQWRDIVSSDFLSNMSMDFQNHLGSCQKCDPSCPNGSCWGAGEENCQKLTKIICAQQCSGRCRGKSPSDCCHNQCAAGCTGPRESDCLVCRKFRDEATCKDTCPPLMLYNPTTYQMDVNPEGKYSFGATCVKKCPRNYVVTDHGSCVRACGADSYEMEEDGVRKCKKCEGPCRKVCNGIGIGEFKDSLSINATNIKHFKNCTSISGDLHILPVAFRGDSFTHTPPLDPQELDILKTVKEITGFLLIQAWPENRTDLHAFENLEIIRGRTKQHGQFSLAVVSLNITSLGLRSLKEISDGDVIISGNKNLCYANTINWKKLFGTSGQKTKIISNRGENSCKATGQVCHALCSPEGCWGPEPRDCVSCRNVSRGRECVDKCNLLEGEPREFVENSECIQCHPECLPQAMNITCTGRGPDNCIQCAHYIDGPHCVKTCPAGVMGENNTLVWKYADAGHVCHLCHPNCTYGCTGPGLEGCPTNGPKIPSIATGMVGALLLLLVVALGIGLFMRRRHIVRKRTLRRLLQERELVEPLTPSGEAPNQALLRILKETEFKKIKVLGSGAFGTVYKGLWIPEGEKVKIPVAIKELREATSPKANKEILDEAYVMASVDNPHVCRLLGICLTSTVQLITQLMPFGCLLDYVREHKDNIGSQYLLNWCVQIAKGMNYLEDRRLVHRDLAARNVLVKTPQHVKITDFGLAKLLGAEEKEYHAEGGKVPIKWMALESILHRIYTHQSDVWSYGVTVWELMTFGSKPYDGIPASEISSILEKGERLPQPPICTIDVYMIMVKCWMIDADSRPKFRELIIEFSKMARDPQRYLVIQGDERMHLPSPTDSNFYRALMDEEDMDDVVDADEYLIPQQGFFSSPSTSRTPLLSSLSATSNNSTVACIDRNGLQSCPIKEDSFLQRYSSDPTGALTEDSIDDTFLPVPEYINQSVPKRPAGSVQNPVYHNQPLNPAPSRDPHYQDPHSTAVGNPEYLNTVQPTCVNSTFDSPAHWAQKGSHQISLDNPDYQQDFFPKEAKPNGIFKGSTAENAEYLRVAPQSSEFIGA
Sequence of Epidermal growth factor receptor (Homo sapiens, UniProt P00533) (P00533 whole entry): as the sequence (P00533 whole entry, looked up, stated change not applied) above

Regarding `C=CC(=O)Nc1cccc(-n2c(=O)c(OC)cc3cnc(Nc4ccc(N5CCN(C)CC5)cc4OC)nc32)c1`, the results for the IC50 (in the series with NCI-H1975 [1]; in the series on A-431; in [2]) were 273 nM, 201 nM and 61 nM, respectively.

Turning to `C=CC(=O)Nc1cccc(-n2c(=O)cc(C)c3cnc(Nc4ccc(N5CCN(C)CC5)cc4)nc32)c1`, the IC50 in the series on NCI-H1975 [1] was 4 nM; with A-431 it was more than 3000 nM; in series [2], 7 nM. The compound further yielded an inhibition in vivo at 30 mg/kg with Mus musculus of 5%.

As for `C=CC(=O)Nc1cccc(-n2c(=O)cc(C)c3cnc(Nc4ccc(N5CCN(C)CC5)cc4OC)nc32)c1`, the “Ratio IC50” value in series [3] is more than 100; in [5], 100; in series [6], more than 100; in series [15], 100. In series [4], this compound came in with an AUC(0-inf) of 0.18 µM·h. The IC50 amounted to 4 nM in the series on NCI-H1975 [1]; 12 nM in series [9]; 4 nM in series [12]; 1200 nM in the series with A-431; 386 nM in [14]; 12 nM in [2]. The half-life in series [7] was 3 h. Further, in [8], the Vd came out at 7.8 L/kg. In addition, the bioavailability in series [10] was 9.5%. Besides, the Activity result in the series filed under Rattus norvegicus [11] is recorded as “Toxic”. In addition, in series [13], the clearance was 177 mL/min/kg. Moreover, the inhibition in vivo at 30 mg/kg in the series with Mus musculus was 90%.

Regarding `C=CC(=O)Nc1cccc(-n2c(=O)ccc3cnc(Nc4ccc(N5CCN(C)CC5)cc4OC)nc32)c1`, in series [4], the AUC(0-inf) turned out to be 0.18 µM·h. Further, the “Ratio IC50” value in [5] and in series [15] was 17 in each case. The IC50 is 8 nM with NCI-H1975 [1]; 3 nM in series [9]; 3 nM in [12]; 5230 nM with A-431; 50 nM in series [14]; 4 nM in series [2]. This compound had a half-life in [7] of 1.4 h. Moreover, the Vd in series [8] turned out to be 19 L/kg. For the same compound, the bioavailability in series [10] was determined as 6.6%. The compound also gave a clearance in [13] of 148 mL/min/kg.

As for `C=CC(=O)Nc1cccc(-n2c(=O)cc(C)c3cnc(Nc4ccc(N5CCOCC5)cc4OC)nc32)c1`, in the series on NCI-H1975 [1], the IC50 is more than 10000 nM.

Consider `C=CC(=O)Nc1cccc(-n2c(=O)cc(C)c3cnc(Nc4ccc(C5CCN(C)CC5)cc4OC)nc32)c1`, for which the values for the IC50 (in the series with NCI-H1975 [1]; in [2]) were 4 nM and 33 nM, respectively.

With `C=CC(=O)Nc1cccc(-n2c(=O)cc(C)c3cnc(Nc4ccc(N(C)CCN(C)C)cc4OC)nc32)c1`, the TGI entry in the series with NCI-H1975 [16] is “Active”. This compound came in with an AUC with Rattus norvegicus [17] of 0.16 µM·h. For the same compound, the IC50 in the series with NCI-H1975 [1] is 8 nM; in series [9], 12 nM; in [12], 6 nM; in the series on A-431, more than 1000 nM; in series [14] it was 521 nM; in series [2], 22 nM. In series [7], this compound had a half-life of 2.6 h. Further, the Vd in [8] stood at 20 L/kg. This compound also displayed a F with Rattus norvegicus [18] of 21%. Also, the Activity result in the series filed under Rattus norvegicus [11] is reported as “Non-toxic”. In addition, the CL in the series on Rattus norvegicus [19] amounted to 128 mL/min/kg. The compound further gave an inhibition in vivo at 30 mg/kg in the series on Mus musculus of 80%.

For `C=CC(=O)Nc1cccc(-n2c(=O)c(OC)c(C)c3cnc(Nc4ccc(N5CCN(C)CC5)cc4OC)nc32)c1`, the IC50 with NCI-H1975 [1] amounted to 10 nM; with A-431, 1390 nM; in series [2], 41 nM.

As for `C=CC(=O)Nc1cccc(-n2c(=O)cc(C)c3cnc(Nc4ccc(N5CCN(C(C)=O)CC5)cc4OC)nc32)c1`, the values for the IC50 (in the series on NCI-H1975 [1]; in the series with A-431; in [2]) were 30 nM, more than 5000 nM and 58 nM, respectively.

For the compound `C=CC(=O)Nc1cccc(-n2c(=O)c(Cc3ccccc3)cc3cnc(Nc4ccc(N5CCN(C)CC5)cc4OC)nc32)c1`, the IC50 in the series on NCI-H1975 [1] amounted to 4 nM; in the series on A-431 it was 250 nM; in series [2], 18 nM.

For `C=CC(=O)Nc1cccc(-n2c(=O)cc(C)c3cnc(Nc4ccc(N5CCNCC5)cc4OC)nc32)c1`, the IC50 was 68 nM in the series with NCI-H1975 [1], more than 1000 nM in the series with A-431 and 211 nM in series [2].

These data come from ChEMBL document CHEMBL3632511, “Oxopyrido[2,3-d]pyrimidines as Covalent L858R/T790M Mutant Selective Epidermal Growth Factor Receptor (EGFR) Inhibitors” (ACS Med Chem Lett, 2015).
